Active and inactive are the calls of the source.
Experiments:
[1] = Neurotoxicity in ip dosed albino mouse assessed as minimal motor impairment after 0.25 hrs by rotorod test; format: toxicity, organism-based; conditions: in vivo
Summary of the method: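 TD50, with 95% confidence intervals, was the ip dose causing neurotoxicity in 50% of male albino mice. Deficit was judged on the rotorod: a 1 in. knurled rod at 6 rpm, where failure to hold on for 1 min in each of three trials counted as deficit. Read at the stated time after dosing.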

Mus musculus [2] = assay: Anticonvulsant activity in ip dosed albino mouse assessed as protection against subcutaneous pentetrazole-induced seizures after 1 hr; format: functional
Mus musculus [3] = organism: Mus musculus; assay: Protective index, ratio TD50 for albino mouse to ED50 for albino mouse by maximal electroshock-induced seizure test after 1 hr; format: functional
Summary of the method: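 Protective index was calculated as mouse ip TD50 (rotorod) divided by mouse ip MES ED50, both obtained by quantitative dose-response testing at the stated post-dose time.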

Mus musculus [4] = assay: Anticonvulsant activity in ip dosed albino mouse assessed as protection against maximal electroshock-induced seizures after 1 hr; format: functional
Summary of the method: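 ED50, with 95% confidence intervals, was the ip dose protecting 50% of mice in the MES test. It was measured at the stated post-dose time in male albino mice given suspensions in 0.5% methylcellulose. MES used 60 Hz, 50 mA, 0.2 s corneal stimulation, and the endpoint was abolition of hindlimb tonic extension.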

Mus musculus [5] = assay: Neurotoxicity in albino mouse assessed as minimal motor impairment at 300 mg/kg, ip after 4 hrs by rotorod test; format: toxicity, organism-based; design: dose 300 mg/kg, route intraperitoneal; conditions: in vivo
Summary of the method: (§1)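 Male albino mice (Carworth Farms No. 1) were dosed ip with suspensions in 0.5% methylcellulose and put on a 1 in. knurled rod rotating at 6 rpm at set times after dosing. Neurotoxicity meant failure to stay on the rod for at least 1 min in each of three trials. Scored as impaired/tested.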

Mus musculus [6] = assay: Neurotoxicity in albino mouse assessed as minimal motor impairment at 100 mg/kg, ip after 4 hrs by rotorod test; format: toxicity, organism-based; design: dose 100 mg/kg, route intraperitoneal; conditions: in vivo; summary of the method: as §1
Mus musculus [7] = assay: Neurotoxicity in albino mouse assessed as minimal motor impairment at 30 mg/kg, ip after 4 hrs by rotorod test; format: toxicity, organism-based; design: dose 30 mg/kg, route intraperitoneal; conditions: in vivo; summary of the method: as §1
Mus musculus [8] = assay: Neurotoxicity in albino mouse assessed as minimal motor impairment at 10 mg/kg, ip after 0.5 hrs by rotorod test; format: toxicity, organism-based; design: dose 10 mg/kg, route intraperitoneal; conditions: in vivo; summary of the method: as §1
Mus musculus [9] = assay: Neurotoxicity in albino mouse assessed as minimal motor impairment at 3 mg/kg, ip after 0.5 hrs by rotorod test; format: toxicity, organism-based; design: dose 3 mg/kg, route intraperitoneal; conditions: in vivo; summary of the method: as §1
Mus musculus [10] = assay: Anticonvulsant activity in albino mouse assessed as protection against subcutaneous pentetrazole-induced seizures at 300 mg/kg, ip after 4 hrs; format: functional, organism-based; design: dose 300 mg/kg
Summary of the method: (§2)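 Male albino mice (Carworth Farms No. 1) received compound ip in 0.5% methylcellulose, then pentetrazole 85 mg/kg sc in 0.9% NaCl at 0.5 or 4 h. Mice were watched for at least 30 min. Protection meant no threshold seizure, defined as a single clonic spasm lasting at least 5 s. Scored as protected/tested.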

Mus musculus [11] = assay: Anticonvulsant activity in albino mouse assessed as protection against subcutaneous pentetrazole-induced seizures at 100 mg/kg, ip after 4 hrs; format: functional, organism-based; design: dose 100 mg/kg; summary of the method: as §2
Mus musculus [12] = assay: Anticonvulsant activity in albino mouse assessed as protection against subcutaneous pentetrazole-induced seizures at 300 mg/kg, ip after 0.5 hrs; format: functional, organism-based; design: dose 300 mg/kg; summary of the method: as §2
Mus musculus [13] = assay: Anticonvulsant activity in albino mouse assessed as protection against subcutaneous pentetrazole-induced seizures at 30 mg/kg, ip after 4 hrs; format: functional, organism-based; design: dose 30 mg/kg; summary of the method: as §2
Mus musculus [14] = assay: Anticonvulsant activity in albino mouse assessed as protection against subcutaneous pentetrazole-induced seizures at 100 mg/kg, ip after 0.5 hrs; format: functional, organism-based; design: dose 100 mg/kg; summary of the method: as §2
Mus musculus [15] = assay: Anticonvulsant activity in albino mouse assessed as protection against subcutaneous pentetrazole-induced seizures at 30 mg/kg, ip after 0.5 hrs; format: functional, organism-based; design: dose 30 mg/kg; summary of the method: as §2
Mus musculus [16] = assay: Anticonvulsant activity in albino mouse assessed as protection against maximal electroshock-induced seizures at 300 mg/kg, ip after 4 hrs; format: functional, organism-based; design: dose 300 mg/kg
Summary of the method: (§3)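 Male albino mice (Carworth Farms No. 1) were given the compound ip as a suspension in 0.5% methylcellulose at 3–300 mg/kg. MES testing was at 0.5 and 4 h, sometimes also at 0.25 and 1 h. Current was 60 Hz, 50 mA, 0.2 s via corneal electrodes, with saline eye drops. Protection meant no hindlimb tonic extension, scored as protected/tested.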

Mus musculus [17] = assay: Anticonvulsant activity in albino mouse assessed as protection against maximal electroshock-induced seizures at 100 mg/kg, ip after 4 hrs; format: functional, organism-based; design: dose 100 mg/kg; summary of the method: as §3
Mus musculus [18] = assay: Anticonvulsant activity in albino mouse assessed as protection against maximal electroshock-induced seizures at 30 mg/kg, ip after 4 hrs; format: functional, organism-based; design: dose 30 mg/kg; summary of the method: as §3
Mus musculus [19] = assay: Anticonvulsant activity in albino mouse assessed as protection against maximal electroshock-induced seizures at 3 mg/kg, ip after 0.5 hrs; format: functional, organism-based; design: dose 3 mg/kg; summary of the method: as §3
Mus musculus [20] = assay: Anticonvulsant activity in albino mouse assessed as protection against maximal electroshock-induced seizures at 300 mg/kg, ip after 0.5 hrs; format: functional, organism-based; design: dose 300 mg/kg; summary of the method: as §3
Mus musculus [21] = assay: Anticonvulsant activity in albino mouse assessed as protection against maximal electroshock-induced seizures at 100 mg/kg, ip after 0.5 hrs; format: functional, organism-based; design: dose 100 mg/kg; summary of the method: as §3
Mus musculus [22] = assay: Anticonvulsant activity in albino mouse assessed as protection against maximal electroshock-induced seizures at 30 mg/kg, ip after 0.5 hrs; format: functional, organism-based; design: dose 30 mg/kg; summary of the method: as §3
Mus musculus [23] = assay: Neurotoxicity in albino mouse assessed as minimal motor impairment at 30 mg/kg, ip after 0.5 hrs by rotorod test; format: toxicity, organism-based; design: dose 30 mg/kg, route intraperitoneal; conditions: in vivo; summary of the method: as §1
Rattus norvegicus [24] = assay: Neurotoxicity in Sprague-Dawley rat assessed as minimal motor impairment at 30 mg/kg, po after 1 hr by rotorod test; conditions: in vivo
Rattus norvegicus [25] = assay: Neurotoxicity in Sprague-Dawley rat assessed as minimal motor impairment at 30 mg/kg, po after 4 hrs by rotorod test; conditions: in vivo
Rattus norvegicus [26] = assay: Neurotoxicity in Sprague-Dawley rat assessed as minimal motor impairment at 30 mg/kg, po after 2 hrs by rotorod test; conditions: in vivo
Rattus norvegicus [27] = assay: Neurotoxicity in Sprague-Dawley rat assessed as minimal motor impairment at 30 mg/kg, po after 0.5 hrs by rotorod test; conditions: in vivo
Rattus norvegicus [28] = assay: Neurotoxicity in Sprague-Dawley rat assessed as minimal motor impairment at 30 mg/kg, po after 0.25 hrs by rotorod test; conditions: in vivo

CC[C@@H](CO)NCc1ccc2oc3cc(OC)ccc3c(=O)c2c1
TD50 at 0.25 h [1]: > 400 mg/kg
ED50 (Mus musculus [2]): > 200 mg/kg
Ratio TD50/ED50 (Mus musculus [3]): >8.41
ED50 (Mus musculus [4]): 47.6 mg/kg
Activity (Mus musculus [5]): Toxic
Activity (Mus musculus [6]): Non-toxic
Activity (Mus musculus [7]): Non-toxic
Activity (Mus musculus [8]): Non-toxic
Activity (Mus musculus [9]): Non-toxic
Activity (Mus musculus [10]): inactive
Activity (Mus musculus [11]): inactive
Activity (Mus musculus [12]): inactive
Activity (Mus musculus [13]): inactive
Activity (Mus musculus [14]): inactive
Activity (Mus musculus [15]): inactive
Activity (Mus musculus [16]): Active
Activity (Mus musculus [17]): Active
Activity (Mus musculus [18]): inactive
Activity (Mus musculus [19]): inactive
Activity (Mus musculus [20]): Active
Activity (Mus musculus [21]): Active
Activity (Mus musculus [22]): Active
Activity (Mus musculus [23]): Non-toxic
Activity (Rattus norvegicus [24]): Non-toxic
Activity (Rattus norvegicus [25]): Non-toxic
Activity (Rattus norvegicus [26]): Non-toxic
Activity (Rattus norvegicus [27]): Non-toxic
Activity (Rattus norvegicus [28]): Non-toxic
